Reference: ChEMBL document CHEMBL1155452, “Oncocin (VDKPPYLPRPRPPRRIYNR-NH2): a novel antibacterial peptide optimized against gram-negative human pathogens” (J Med Chem, 2010)

Key:
[1] = system: Escherichia coli; test: Antimicrobial activity against Escherichia coli Neumann after 20 hrs by broth microdilution method; type: functional
Method in brief: (§1)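 Pathogens grown overnight on Columbia agar. Colonies suspended in 0.9% saline to OD 0.1, diluted 1:300 in 1% TSB, final (1-2) × 10^5 cfu/well. Peptides 2-fold serially diluted in 1% TSB from 128 to typically 0.5 μg/mL. Incubation at 37 °C; A595 read after 20 ± 2 h. MIC is the lowest concentration with absorbance not above medium only. Triplicate.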

[2] = system: Pseudomonas aeruginosa; test: Antimicrobial activity against Pseudomonas aeruginosa 60909001 after 20 hrs by broth microdilution method; type: functional; details: Pseudomonas aeruginosa, 60909001, 20 h
Method in brief: (§2)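 Pathogenic strains grown overnight on Columbia agar, colonies suspended in 0.9% saline to OD 0.1, diluted 1:300 in 1% TSB; final (1-2) × 10^5 cfu/well. Peptides 2-fold serially diluted in 1% TSB from 128 μg/mL, typically to 0.5 μg/mL. Incubated 37 °C, absorbance at 595 nm after 20 ± 2 h, in triplicate; MIC = lowest concentration with absorbance not exceeding medium only.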

[3] = system: Stenotrophomonas; test: Antimicrobial activity against Stenotrophomonas ICB 308054 after 20 hrs by broth microdilution method; type: functional; details: ICB 308054, 20 h; method in brief: as §1
[4] = Stability in 25% mouse serum assessed as compound remaining at 75 ug/ml after 2 hrs by MALDI-TOF-MS analysis; type: ADME, cell-free; details: read-out: Stability
Method in brief: (§3)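 Peptide at 75 μg/mL final in pooled mouse serum (undiluted or 25% v:v aqueous), 37 °C. Triplicate aliquots taken at 0, 30, 60, 120 and 240 min and precipitated with 3% TCA on ice for 10 min. Supernatant neutralized with NaOH and analysed by RP-HPLC on C18 with TFA-containing gradient. Amounts expressed relative to 0 min; metabolites identified by MALDI-TOF-MS.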

[5] = system: Pseudomonas aeruginosa; test: Antimicrobial activity against Pseudomonas aeruginosa PAO1 after 20 hrs by broth microdilution method; type: functional; details: PAO1, 20 h; method in brief: as §2
[6] = system: Enterobacter cloacae; test: Antimicrobial activity against Enterobacter cloacae Ha89 after 20 hrs by broth microdilution method; type: functional; details: Ha89, 20 h; method in brief: as §1
[7] = system: Escherichia coli; test: Antimicrobial activity against Escherichia coli 70419002 after 20 hrs by broth microdilution method; type: functional; details: Escherichia coli, 70419002, 20 h; method in brief: as §1
[8] = system: Escherichia coli; test: Antimicrobial activity against Escherichia coli 205024 after 20 hrs by broth microdilution method; type: functional; details: Escherichia coli, 205024, 20 h; method in brief: as §1
[9] = system: Klebsiella pneumoniae; test: Antimicrobial activity against Klebsiella pneumoniae ATCC 12657 after 20 hrs by broth microdilution method; type: functional; details: ATCC 12657, 20 h; method in brief: as §1
[10] = system: HeLa; test: Cytotoxicity against human HeLa cells at 600 ug/ml after 24 hrs by MTT assay; type: cell-based
Method in brief: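 HeLa (1.5 × 10^4/well, seeded overnight) or SH-SY5Y (2 × 10^4/well, differentiated 5 days with 10 μM trans-retinoic acid) in DMEM/Ham's F-12 with 5% or 15% FBS. Peptide added at 600 μg/mL for 24 h at 37 °C, 5% CO2. MTT 0.5 mg/mL for 4 h, then SDS/HCl for 16 h; A590 read against 650 nm. Normalized to PBS (100%); DMSO 12% as positive control.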

[11] = system: Escherichia coli; test: Antimicrobial activity against Escherichia coli 70329001 after 20 hrs by broth microdilution method; type: functional; details: Escherichia coli, 70329001, 20 h; method in brief: as §1
[12] = system: Acinetobacter baumannii; test: Antimicrobial activity against Acinetobacter baumannii M17 after 20 hrs by broth microdilution method; type: functional; details: M17, 20 h; method in brief: as §1
[13] = system: Escherichia coli; test: Antimicrobial activity against Escherichia coli 8474 after 20 hrs by broth microdilution method; type: functional; details: Escherichia coli, 8474, 20 h; method in brief: as §1
[14] = system: Pseudomonas aeruginosa; test: Antimicrobial activity against Pseudomonas aeruginosa DSM 3227 after 20 hrs by broth microdilution method; type: functional; details: DSM 3227, 20 h; method in brief: as §2
[15] = system: Stenotrophomonas; test: Antimicrobial activity against Stenotrophomonas ICB 7789 after 20 hrs by broth microdilution method; type: functional; details: ICB 7789, 20 h; method in brief: as §1
[16] = system: Stenotrophomonas; test: Antimicrobial activity against Stenotrophomonas ICB 7569 after 20 hrs by broth microdilution method; type: functional; details: ICB 7569, 20 h; method in brief: as §1
[17] = system: Serum; test: Stability in 25% mouse serum assessed as peptide-12 level at 75 ug/ml after 2 hrs by MALDI-TOF-MS analysis; type: ADME, cell-free; method in brief: as §3
[18] = system: Proteus vulgaris; test: Antimicrobial activity against Proteus vulgaris ICB 9095 after 20 hrs by broth microdilution method; type: functional; details: ICB 9095, 20 h; method in brief: as §1
[19] = system: Escherichia coli; test: Antibacterial activity against Escherichia coli BL21 AI after 20 hrs by broth microdilution assay; type: functional
Method in brief: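 Nutrient-broth overnight cultures diluted in 1% TSB; E. coli BL21AI 7.5 × 10^5 cells/well, M. luteus ATCC 10240 2 × 10^6 cells/well. Peptides serially 2-fold diluted in 1% TSB from 128 to typically 0.5 μg/mL. Incubation at 37 °C; A595 read after 20 ± 2 h. MIC is the lowest concentration with absorbance not above medium only. Triplicate.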

[20] = Stability in 25% mouse serum assessed as half life at 75 ug/ml by MALDI-TOF-MS analysis; type: ADME, cell-free; method in brief: as §3
[21] = system: Acinetobacter baumannii; test: Antimicrobial activity against Acinetobacter baumannii ICB 14073 after 20 hrs by broth microdilution method; type: functional; details: ICB 14073, 20 h; method in brief: as §1
[22] = system: Acinetobacter baumannii; test: Antimicrobial activity against Acinetobacter baumannii ICB 14067 after 20 hrs by broth microdilution method; type: functional; details: ICB 14067, 20 h; method in brief: as §1
[23] = Stability in 100% mouse serum assessed as half life at 75 ug/ml by MALDI-TOF-MS analysis; type: ADME, cell-free; method in brief: as §3
[24] = system: Pseudomonas aeruginosa; test: Antimicrobial activity against Pseudomonas aeruginosa Walter after 20 hrs by broth microdilution method; type: functional; method in brief: as §2
[25] = system: Proteus vulgaris; test: Antimicrobial activity against Proteus vulgaris ICB 9081 after 20 hrs by broth microdilution method; type: functional; details: ICB 9081, 20 h; method in brief: as §1
[26] = system: Klebsiella pneumoniae; test: Antimicrobial activity against Klebsiella pneumoniae 63 after 20 hrs by broth microdilution method; type: functional; details: Klebsiella pneumoniae, 63, 20 h; method in brief: as §2
[27] = system: Pseudomonas aeruginosa; test: Antimicrobial activity against Pseudomonas aeruginosa 60811001 after 20 hrs by broth microdilution method; type: functional; details: Pseudomonas aeruginosa, 60811001, 20 h; method in brief: as §2
[28] = system: Acinetobacter baumannii; test: Antimicrobial activity against Acinetobacter baumannii ICB 9250 after 20 hrs by broth microdilution method; type: functional; details: ICB 9250, 20 h; method in brief: as §1
[29] = system: Klebsiella pneumoniae; test: Antimicrobial activity against Klebsiella pneumoniae 57 USA after 20 hrs by broth microdilution method; type: functional; method in brief: as §1
[30] = system: Klebsiella pneumoniae; test: Antimicrobial activity against Klebsiella pneumoniae DSM 681 after 20 hrs by broth microdilution method; type: functional; details: DSM 681, 20 h; method in brief: as §1
[31] = system: Pseudomonas aeruginosa; test: Antimicrobial activity against Pseudomonas aeruginosa 70108001 after 20 hrs by broth microdilution method; type: functional; details: Pseudomonas aeruginosa, 70108001, 20 h; method in brief: as §2
[32] = system: Enterobacter cloacae; test: Antimicrobial activity against Enterobacter cloacae 34654 after 20 hrs by broth microdilution method; type: functional; details: Enterobacter cloacae, 34654, 20 h; method in brief: as §1
[33] = system: Enterobacter cloacae; test: Antimicrobial activity against Enterobacter cloacae Ha089 after 20 hrs by broth microdilution method; type: functional; details: Ha089, 20 h; method in brief: as §1
[34] = system: Acinetobacter baumannii; test: Antimicrobial activity against Acinetobacter baumannii ICB 14072 after 20 hrs by broth microdilution method; type: functional; details: ICB 14072, 20 h; method in brief: as §1

Substance: H-VDKPPYLPRPRPPRRIYNR-NH2 [ONCOCIN]
- MIC [1]: 2 µg/mL
- MIC [2]: 2 µg/mL
- MIC [3]: 32 µg/mL
- remaining at 2 h, 75 ug/ml [4]: 60%
- MIC [5]: 2 µg/mL
- MIC [6]: 0.25 µg/mL
- MIC [7]: 8 µg/mL
- MIC [8]: 4 µg/mL
- MIC [9]: 0.5 µg/mL
- Activity [10]: Non-toxic
- MIC [11]: 1 µg/mL
- MIC [12]: 1 µg/mL
- MIC [13]: 0.5 µg/mL
- MIC [14]: 4 µg/mL
- MIC [15]: 32 µg/mL
- MIC [16]: 8 µg/mL
- Activity [17]: 20%
- MIC [18]: 4 µg/mL
- MIC [19]: 4 µg/mL
- half-life at 75 ug/ml [20]: 70 min
- MIC [21]: 2 µg/mL
- MIC [22]: 1 µg/mL
- half-life at 75 ug/ml [23]: 20 min
- MIC [24]: 8 µg/mL
- MIC [25]: 4 µg/mL
- MIC [26]: 8 µg/mL
- MIC [27]: 2 µg/mL
- MIC [28]: 0.5 µg/mL
- MIC [29]: 0.25 µg/mL
- MIC [30]: 0.25 µg/mL
- MIC [31]: 4 µg/mL
- MIC [32]: 0.25 µg/mL
- MIC [33]: 0.125 µg/mL
- MIC [34]: 1 µg/mL
